ChEMBL document CHEMBL3580547, “Novel Pyrazole Derivatives Effectively Inhibit Osteoclastogenesis, a Potential Target for Treating Osteoporosis” (J Med Chem, 2015)
Active and inactive are the calls of the source. The calls are words filed in the database; no cut-off is given here.

Columns and labels:
cells = conditions: Rattus norvegicus, Sprague-Dawley, Osteoclast, 120 h, read-out: INH
[1] = biological target: T1, Tumor necrosis factor ligand superfamily member 11 (Mus musculus) (UniProt O35235); test: Antiosteoclastogenic activity in ICR mouse bone marrow-derived preosteoclasts assessed as inhibition of RANKL/M-CSF-induced osteoclast formation at 10 uM after 5 days by TRAP staining; assay type: functional, cell-based
T1 sequence (whole entry): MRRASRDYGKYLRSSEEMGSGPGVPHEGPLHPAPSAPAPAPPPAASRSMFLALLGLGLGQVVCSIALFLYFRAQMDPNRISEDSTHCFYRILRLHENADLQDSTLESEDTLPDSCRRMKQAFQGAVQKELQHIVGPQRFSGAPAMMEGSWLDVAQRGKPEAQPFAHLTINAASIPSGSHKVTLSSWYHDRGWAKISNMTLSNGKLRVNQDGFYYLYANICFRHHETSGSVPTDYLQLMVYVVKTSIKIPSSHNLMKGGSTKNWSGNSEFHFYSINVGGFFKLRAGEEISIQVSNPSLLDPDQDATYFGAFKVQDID
Outline: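 They were plated at 10⁶ cells/well with RANKL (50 ng/mL), M-CSF (20 ng/mL) and compound for 5 days. Cells were fixed in 4% paraformaldehyde and TRAP-stained for 1 h at 37 °C. TRAP-positive cells with ≥3 nuclei were counted as osteoclasts.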

Mus musculus [2] = test: Antiosteoporosis activity in ovariectomized ICR mouse assessed as inhibition of ovariectomy-induced reduction of trabecular thickness at 10 mg/kg, sc administered for 5 days/week for 30 days measured on day 30 by microcomputed tomographic analysis; assay type: functional, organism-based; conditions: Trabecula
Outline: (§1)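 Female ICR mice (12 weeks old) were bilaterally ovariectomized or sham-operated. Starting 2 days post-surgery, they were dosed s.c. at 10 mg/kg, 5 days/week, or given vehicle for 30 days. Tibiae were fixed in 4% paraformaldehyde and scanned by μCT. BV/TV, Tb.N and Tb.Th were quantified 0.5−1.5 mm distal to the proximal growth plate.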

Mus musculus [3] = test: Antiosteoporosis activity in ovariectomized ICR mouse assessed as inhibition of ovariectomy-induced reduction of trabecular bone number at 10 mg/kg, sc administered for 5 days/week for 30 days measured on day 30 by microcomputed tomographic analysis; assay type: functional, organism-based; conditions: Trabecula
Outline: as §1

[4] = biological target: Transcription factor p65 (Mus musculus) (UniProt Q04207); test: Inhibition of RANKL-induced P65 phosphorylation in mouse RAW264.7 cells at 10 uM preincubated for 2 hrs followed by RANKL induction measured over 60 mins by Western blot analysis; assay type: cell-based
Outline: (§2)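 Confluent RAW264.7 cells were pretreated with compound (10 μM) for 2 h, then stimulated with RANKL 50 ng/mL for various times. Lysates (30 μg protein per lane) were run on 10% SDS gels and transferred to PVDF. Blots were probed overnight at 4 °C with antibodies to phospho- and total IKKα/β and p65, with actin as control, followed by HRP secondary antibodies.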

[5] = Cytotoxicity against cranium-derived preosteoblasts (unknown origin) assessed as effect on cell viability after 24 hrs by MTT assay; assay type: cell-based; conditions: osteoblast
Outline: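 Osteoblasts were plated for 24 h, then exposed to compound for another 24 h. Viability was measured by MTT at 0.5 mg/mL in α-MEM for 60 min at 37 °C, with DMSO solubilisation and absorbance at 550 nm.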

Osteoclast [6] = test: Effect on osteoclast formation from RANKL/M-CSF-stimulated Sprague-Dawley rat bone marrow-derived preosteoclasts at 10 uM treated for 3 days post 5 days RANKL/M-CSF stimulation measured on day 8 by inverted microscopic analysis relative to control; assay type: functional, cell-based
Mus musculus [7] = test: Antiosteoporosis activity in ovariectomized ICR mouse assessed as inhibition of ovariectomy-induced C-terminal telopeptides of type-1 collagen level in serum at 10 mg/kg, sc administered for 5 days/week for 30 days measured on day 30 by enzyme immunoassay; assay type: functional, organism-based
Outline: (§3)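 Twelve-week-old female ICR mice were bilaterally ovariectomized under isoflurane, with sham-operated controls. From 2 days after surgery, mice received s.c. compound or vehicle 5 days/week for 30 days. On day 30, serum was prepared by centrifugation at 1500g for 15 min. CTx was measured with a RatLaps EIA (N = 8) and osteocalcin with a Rat-MID osteocalcin EIA (N = 9).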

Mus musculus [8] = test: Antiosteoporosis activity in ovariectomized ICR mouse assessed as inhibition of ovariectomy-induced osteocalcin level in serum at 10 mg/kg, sc administered for 5 days/week for 30 days measured on day 30 by enzyme immunoassay; assay type: functional, organism-based
Outline: as §3

[9] = biological target: T1, Tumor necrosis factor ligand superfamily member 11 (Mus musculus); test: Inhibition of RANKL-induced IKK phosphorylation in mouse RAW264.7 cells at 10 uM preincubated for 2 hrs followed by RANKL induction measured over 60 mins by Western blot analysis; assay type: cell-based
Outline: as §2

[10] = Cytotoxicity against cranium-derived preosteoblasts (unknown origin) assessed as inhibition of bone mineralized nodule formation after 2 weeks by alizarin red staining assay in presence of beta-glycerophosphate and L-ascorbic acid; assay type: cell-based; conditions: osteoblast, 336 h
Outline: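 Cranium-derived preosteoblasts were grown in α-MEM with 10% FBS. Mineralisation was induced with 10 mM β-glycerophosphate and 50 μg/mL L-ascorbic acid, with or without compound, for 2 weeks. Cells were fixed in ice-cold 75% ethanol for 30 min and stained with 40 mM alizarin red (pH 4.2). Stain was quantified at 550 nm against a standard curve.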

[11] = Cytotoxicity against Sprague-Dawley rat bone marrow-derived preosteoclasts assessed as cell viability at 10 uM incubated for 5 days measured on day 8 by MTT assay in presence of M-CSF; assay type: cell-based; conditions: osteoclast, 120 h
Outline: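 Nonadherent bone-marrow preosteoclasts were seeded at 10⁶ cells/well with M-CSF 20 ng/mL for 3 days, then treated with compound for another 5 days. After washing, cells were given MTT at 0.5 mg/mL in α-MEM for 60 min at 37 °C. Formazan was dissolved in DMSO and absorbance read at 550 nm.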

Mus musculus [12] = test: Antiosteoporosis activity in ovariectomized ICR mouse assessed as inhibition of ovariectomy-induced reduction of trabecular bone number at 10 mg/kg, sc administered for 5 days/week for 30 days measured on day 30 by Hematoxylin and eosin staining; assay type: functional, organism-based; conditions: Trabecula
Outline: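 Ovariectomized or sham-operated female ICR mice were dosed s.c. at 10 mg/kg, 5 days/week, for 30 days. Tibiae taken on day 30 were fixed in 4% paraformaldehyde at 4 °C for 48 h and decalcified in 10% Na2EDTA at 4 °C for 14 days. They were then paraffin-embedded, cut longitudinally at 4 μm and stained with hematoxylin−eosin.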

Osteoclast [13] = test: Antiosteoclastogenic activity in Sprague-Dawley rat bone marrow-derived preosteoclasts assessed as inhibition of RANKL/M-CSF-induced osteoclast formation treated on day 3 post RANKL/M-CSF induction measured over day 3 to day 5 by TRAP staining; assay type: functional, cell-based
Outline: (§4)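 Rat bone-marrow preosteoclasts were cultured with RANKL 50 ng/mL and M-CSF 20 ng/mL. Compound (10 μM) was added during defined day windows, with days 3−5 taken as the late phase. Osteoclasts were scored by TRAP staining as TRAP-positive cells with ≥3 nuclei (N = 3).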

RAW264.7 = test: Inhibition of osteoclast formation in mouse RAW264.7 cells; assay type: functional, cell-based
Osteoclast [14] = test: Antiosteoclastogenic activity in Sprague-Dawley rat bone marrow-derived preosteoclasts assessed as inhibition of RANKL/M-CSF-induced osteoclast formation treated on day 1 measured over day 1 to day 3 by TRAP staining; assay type: functional, cell-based
Outline: as §4

Mus musculus [15] = test: Antiosteoporosis activity in ovariectomized ICR mouse assessed as inhibition of ovariectomy-induced reduction of trabecular bone volume relative to tissue volume at 10 mg/kg, sc administered for 5 days/week for 30 days measured on day 30 by microcomputed tomographic analysis; assay type: functional, organism-based; conditions: Trabecula
Outline: as §1

Osteoclast [16] = test: Antiresorptive activity in RANKL/M-CSF-stimulated Sprague-Dawley rat bone marrow-derived preosteoclasts assessed as inhibition of osteoclast resorption area at 10 uM treated for 3 days post 5 days RANKL/M-CSF stimulation measured on day 8 by inverted microscopic analysis; assay type: functional
Outline: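 Rat bone-marrow preosteoclasts were seeded at 10⁶ cells/well on resorbable assay plates with RANKL 50 ng/mL and M-CSF 20 ng/mL for 5 days. Both factors were then removed and compound was added for another 3 days. Cells were stripped with 1 N NaOH, and resorbed areas were photographed under an inverted microscope and quantified by image analysis.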

Osteoclast [17] = conditions: Rattus norvegicus, Sprague-Dawley, 10 uM

Chain of Transcription factor p65 (Mus musculus) (Q04207 whole entry): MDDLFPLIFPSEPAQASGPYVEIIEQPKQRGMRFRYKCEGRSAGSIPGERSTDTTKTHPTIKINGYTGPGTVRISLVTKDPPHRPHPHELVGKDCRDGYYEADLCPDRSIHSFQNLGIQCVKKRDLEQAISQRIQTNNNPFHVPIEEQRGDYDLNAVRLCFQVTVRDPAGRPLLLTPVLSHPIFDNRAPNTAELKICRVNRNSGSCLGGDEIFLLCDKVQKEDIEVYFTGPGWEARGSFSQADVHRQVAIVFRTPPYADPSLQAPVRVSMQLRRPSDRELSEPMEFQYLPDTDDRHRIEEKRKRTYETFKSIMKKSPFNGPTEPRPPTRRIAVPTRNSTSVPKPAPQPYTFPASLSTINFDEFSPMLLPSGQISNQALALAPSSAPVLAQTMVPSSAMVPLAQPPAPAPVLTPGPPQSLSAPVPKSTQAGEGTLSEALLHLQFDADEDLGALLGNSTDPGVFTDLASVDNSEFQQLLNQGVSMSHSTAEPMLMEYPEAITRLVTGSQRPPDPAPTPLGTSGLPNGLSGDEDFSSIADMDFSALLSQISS

## CC(=O)c1ccc(-c2nn(Cc3ccccc3)c3ccccc23)o1
cells
  inhibition at 10 µM: 20%

## CC(C)(C)C(=O)OCc1ccc(-c2nn(Cc3ccccc3)c3ccccc23)o1
cells
  inhibition at 10 µM: 20%

## OCCc1ccc(-c2nn(Cc3ccccc3)c3ccccc23)o1
cells
  inhibition at 10 µM: 20%

## O=C(O)c1ccc(-c2nn(Cc3ccccc3)c3ccccc23)o1
cells
  inhibition at 10 µM: 20%

## CN(C)CCOC(=O)c1ccc(-c2nn(Cc3ccccc3)c3ccccc23)o1
[1]
  inhibition: Active
Mus musculus [2]
  inhibition: Active
Mus musculus [3]
  inhibition: Active
[4]
  inhibition: Active
[5]
  Activity: Non-toxic
Osteoclast [6]
  Activity: inactive
cells
  inhibition at 10 µM: > 90%
Mus musculus [7]
  inhibition: Active
Mus musculus [8]
  inhibition: Active
[9]
  inhibition: Active
[10]
  Activity: Non-toxic
[11]
  Activity: Non-toxic
Mus musculus [12]
  inhibition: Active
Osteoclast [13]
  inhibition: Dose-dependent effect
RAW264.7
  inhibition: Active
Osteoclast [14]
  inhibition: Dose-dependent effect
Mus musculus [15]
  inhibition: Active
Osteoclast [16]
  inhibition at 10 µM: > 75%

## NCCCC(O)(P(=O)(O)O)P(=O)(O)O
Osteoclast [17]
  inhibition: Active

## CON(C)C(=O)c1ccc(-c2nn(Cc3ccccc3)c3ccccc23)o1
cells
  inhibition at 10 µM: 20%

## CC(=O)OCc1ccc(-c2nn(Cc3ccccc3)c3ccccc23)o1
cells
  inhibition at 10 µM: 20%
